What all share (format): cell-based
Data set [1] concerns Raji. The experiment in a line: Inhibition of 12-O-tetradecanoylphorbol-13-acetate-induced EBV-early antigen activation in human Raji cells assessed as EA activation at 1000 molar ratio after 48 hrs relative to TPA. The conditions noted are these: human gammaherpesvirus 4. Set-up: scale not given: the % may be the effect or the level left. The method in brief:
(§1)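 EBV genome-carrying nonproducer Raji lymphoblastoid cells grown in 10% FBS RPMI 1640. Cells were incubated at 37 °C for 48 h with n-butyric acid (4 mM) and TPA (32 pmol, 20 ng/mL) in DMSO, plus test compound in DMSO. Smears were stained with EA-positive nasopharyngeal carcinoma patient sera and read by indirect immunofluorescence, counting ≥500 cells per assay, run twice. Average EA induction is expressed relative to butyrate+TPA control.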

Data set [2] relates to Raji. The experiment in a line: Inhibition of 12-O-tetradecanoylphorbol-13-acetate-induced EBV-early antigen activation in human Raji cells assessed as EA activation at 500 molar ratio after 48 hrs relative to TPA. The conditions noted are these: human gammaherpesvirus 4. Set-up: scale not given: the % may be the effect or the level left. Summed up:
as §1

In data set [3] the test system is Raji. The experiment in a line: Inhibition of 12-O-tetradecanoylphorbol-13-acetate-induced EBV-early antigen activation in human Raji cells assessed as EA activation at 100 molar ratio after 48 hrs relative to TPA. Details: scale not given: the % may be the effect or the level left. The settings on record: human gammaherpesvirus 4. Summed up:
as §1

Data set [4] relates to Raji. The data set is described as follows: Inhibition of 12-O-tetradecanoylphorbol-13-acetate-induced EBV-early antigen activation in human Raji cells assessed as EA activation at 10 molar ratio after 48 hrs relative to TPA. Set-up: scale not given: the % may be the effect or the level left. The settings on record: human gammaherpesvirus 4. Summed up: as §1
Data set [5] is described as follows: Cytotoxicity against human Raji cells assessed as cell viability at 1000 molar ratio by trypan blue assay. The settings on record: read-out: Activity.

SMILES strings stand for the structures.

Consider `C[C@@]12CC[C@@H]3[C@@](CC[C@H]4[C@@]3(C)CCC[C@@]4(C)C(=O)O)(CC1=O)C2` [ISOSTEVIOL], for which the Activity was 12.3% in the data set with Raji [1], 46.7% with Raji [2], 80% with Raji [3] and 98.8% in the data set with Raji [4]. Also, the viability at 1000 molar ratio in data set [5] turned out to be 60%.

Take `C[C@@]12CC[C@@H]3[C@@](CC1=O)(C2)C(=O)C[C@H]1[C@@]3(C)CCC[C@@]1(C)C(=O)O`: the Activity in the data set with Raji [1] came to 7.4%; in the data set on Raji [2] it was 35.1%; in the data set on Raji [3], 72.3%; with Raji [4], 94.5%. In addition, in data set [5], the viability at 1000 molar ratio turned out to be 60%.

Regarding `C[C@@]12CC[C@H]3[C@]4(C)CCC[C@@](C)(C(=O)O)[C@H]4C[C@H](O)[C@]3(CC1=O)C2`, the Activity stood at 6.9% in the data set with Raji [1], 41.7% with Raji [2], 76.3% in the data set on Raji [3] and 94.6% in the data set on Raji [4]. Besides, in data set [5], the viability at 1000 molar ratio came to 60%.

As to `C[C@@]12CCC[C@@](C)(C(=O)O)[C@H]1CC[C@]13CC(=O)[C@](C)(C1)[C@H](O)C[C@H]32`, the Activity in the data set on Raji [1] worked out at 5.7%; in the data set with Raji [2] it was 40%; in the data set on Raji [3] it was 75.1%; in the data set with Raji [4], 93.2%. Besides, the viability at 1000 molar ratio in data set [5] was determined as 60%.

As to `C[C@@]12CCC[C@@](C)(C(=O)O)[C@H]1CC[C@@]13CC(=O)[C@@](CO)(CC[C@H]12)C3`, the Activity was found to be 8.2% in the data set with Raji [1], 42.6% in the data set with Raji [2], 77% with Raji [3] and 95.7% with Raji [4]. The viability at 1000 molar ratio in data set [5] stood at 60%.

With `CC1=C(/C=C/C(C)=C/C=C/C(C)=C/C=C/C=C(C)/C=C/C=C(C)/C=C/C2=C(C)CCCC2(C)C)C(C)(C)CCC1`, the Activity with Raji [1] was determined as 8.6%; with Raji [4] it was 100%.

For `C[C@@]12C[C@H](O)[C@@H]3[C@@](CC[C@H]4[C@@]3(C)CCC[C@@]4(C)C(=O)O)(CC1=O)C2`, the Activity came out at 4% in the data set with Raji [1], 39.8% with Raji [2], 74.1% with Raji [3] and 91% in the data set with Raji [4]. Also, in data set [5], the viability at 1000 molar ratio was 60%.

`C=C1C[C@@]23CC[C@H]4[C@@](C)(CCC[C@@]4(C)C(=O)O[C@@H]4O[C@H](CO)[C@@H](O)[C@H](O)[C@H]4O)[C@@H]2CC[C@]1(O[C@@H]1O[C@H](CO)[C@@H](O)[C@H](O)[C@H]1O[C@@H]1O[C@H](CO)[C@@H](O)[C@H](O)[C@H]1O)C3` [STEVIOSIDE]: the Activity was 12.5% in the data set on Raji [1], 46.2% with Raji [2], 78.9% with Raji [3] and 100% with Raji [4]. For the same compound, in data set [5], the viability at 1000 molar ratio stood at 60%.
